PvdQ inh – P. aeruginosa PvdQ acylase inhibitors, primary screen, biochemical, fluorescence, plate reader and imaging, single point; PvdQ acylase [Pseudomonas aeruginosa LESB58]; purified PvdQ acylase; inhibition, % at 10 µM; 340,000 tested, 0.063% active; AID 488965, 2010; in the data active = inhibition above about 30%, passing the limit was not always enough
XBP1 UPR activ – activators of adaptive XBP1 UPR arm, primary screen, cell-based, CHO-XBP1 luciferase reporter, luminescence, uHTS. IRE1-XBP1 UPR activation; percent of tunicamycin response, DMSO as zero. activation, % at 20 µM. 330,000 tested, 0.33% active. AID 463104, 2010;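 active = versus positive control, 20 µM dose yields 30% or more activation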
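Material: IRE1-XBP1 luciferase reporter CHO line / Quantity: one thousand reporter cells per well / Buffer or medium: F12 with 10% serum / Compound: 20 µM single concentration, DMSO 1% / Times: 6 h treatment, 37 °C / Detection: Steady-Glo luciferase glow luminescence, 10 min after reagent addition / Benchmarks: tunicamycin high, DMSO low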
CHOP UPR activ – activators of apoptotic CHOP UPR arm, primary screen, cell-based, CHO-CHOP luciferase reporter, luminescence, uHTS. UPR activation; percent of tunicamycin response over DMSO baseline. activation, % at 10 µM. 330,000 tested, 0.34% active. AID 449763, 2010;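 active = at 10 µM dose, activation of 40% or more, normalized to positive control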
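System: CHO-CHOP luciferase reporter cell line; amount: 500 cells/well; buffer or medium: F12 medium containing 10% fetal bovine serum; incubation: 6 h compound exposure at 37 °C after overnight seeding; measured by: luciferase luminescence after 10 min with Steady-Glo reagent; evaluation: % reporter activation, DMSO baseline versus tunicamycin full activation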
CHOP inh – inhibitors of CHOP promoter induction, primary screen, cell-based, unfolded protein response, luciferase reporter; CHO-K1 CHOP-promoter luciferase, tunicamycin-induced, 15-18 h; inhibition, % at 10 µM; 220,000 tested, 3.8% active;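 active = compounds that reduced the stress-induced luciferase reporter signal by more than about 70% of percent inhibition, limit read from the data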
Hits are given with their value; n = inactive; x = no result shown. The entries come from a sample that favours hits as a whole.

SMILES | PvdQ inh | XBP1 UPR activ | CHOP UPR activ | CHOP inh
CC(=O)c1c(C)[nH]c(C(=O)COc2cc(C)ccc2C(C)C)c1C | n | n | n | 83.2
CCOC(=O)c1ccccc1NC(=O)c1n[nH]c(=O)c2ccccc12 | n | n | n | 93.2
CCN1CCc2c(sc(NC(=O)Nc3ccc(Cl)c(Cl)c3)c2C(N)=O)C1 | n | x | x | 70
O=[N+]([O-])c1cccc(S(=O)(=O)NCCCN2CCOCC2)c1 | n | n | n | n
Cc1ccc(NC(=O)c2c(C(F)(F)F)nn(C)c2SCc2cccc(C(F)(F)F)c2)cc1C | n | n | n | n
O=C1OC(CN(Cc2ccccc2)Cc2ccccc2)CN1N=Cc1ccc([N+](=O)[O-])o1 (stereo not given) | n | x | x | x
O=C(O)COCC(=O)N1CCCN(c2nccc(C(F)(F)F)n2)CC1 | n | n | n | x
COc1ccc(OC)c(CNC(=O)CCn2nc(C)c3c(C)n(-c4ccccc4)nc3c2=O)c1 | n | n | n | x
COc1ccc(N2C(=S)N=C(Nc3ccccc3)C23CCCCC3)cc1 | n | n | n | 101.4
CC(=O)c1ccc[n+](CC(=O)NC(C)c2ccccc2)c1 (stereo not given) | n | n | n | x
O=[N+]([O-])c1ccc(CSc2nc3ccccc3o2)cc1 | n | n | n | 84
Cc1nn(-c2ccccc2)c(C)c1/C=N/NC(=O)c1cc(-c2ccc(Br)s2)[nH]n1 | n | n | n | 70
C=CC(C)(C)O[C@@H]1O[C@H](CO)[C@@H](O)[C@H](O)[C@H]1O | n | n | n | x
Cc1nc(NC(=O)/C=C/c2ccccc2)sc1C(=O)Nc1ccccc1 | n | n | n | 92
CC(C)NC(=O)c1ccc(-n2nc(C(F)(F)F)c3c2CCCC3)cc1 | n | n | n | n
COC(=O)c1ccccc1NC(=O)CN1CCCCCC1 | n | n | n | x
Cc1ccc(N(CC(=O)NC2CCCC2)C(=O)CCC(=O)Nc2nc(C)cs2)cc1 | n | n | n | x
O=C(Nc1ccc(Br)c(C(F)(F)F)c1)c1ccccc1 | n | n | n | n
CCCCCc1cc(=O)oc2c(C(CCN3CCCC(C)C3)c3ccc(OC)cc3)c(OC)cc(OC)c12 (stereo not given) | n | n | n | 71
C=CCn1c(SCc2ccc(Cl)cc2)nc2cc(C(=O)N3CCC(C(N)=O)CC3)ccc2c1=O | n | n | n | 83
Cc1ccc(NC(=S)NCCSc2ccc(Cl)cc2)cc1 | n | n | n | n
CCCc1nc2sc(C(=O)OCC)c(N)c2c2c1COC(C)(C)C2 | n | n | n | 81
Cc1ccc(NC(=O)CSc2nc(C)c(Cc3ccccc3)c(=O)[nH]2)cc1 | n | n | n | n
COc1ccc(-n2ncc3c(N4CCCCC4)ncnc32)cc1 | n | n | n | 89
O=C(NC1CCCCC1)N1CCCc2ccccc21 | n | n | n | n
SMILES | PvdQ inh | XBP1 UPR activ | CHOP UPR activ | CHOP inh
O=C(CCN1CCCCC1)c1ccccc1 | n | n | n | n
CC(C)c1ccc2c(c1)CCC1C(C)(CN)CCCC21C (stereo not given) | n | x | x | 102
Cc1ccc(C)c(NC(=S)NC(NC(=O)OCc2ccccc2)C(Cl)(Cl)Cl)c1 (stereo not given) | n | n | n | 92
COCCN(C(=O)COC(=O)c1ccccc1Cc1ccccc1)c1c(N)n(Cc2ccccc2)c(=O)[nH]c1=O | n | n | n | x
NS(=O)(=O)c1ccc(CCNC(=O)c2ccc(OCC3CCCO3)cc2)cc1 (stereo not given) | n | n | n | x
CCOC(=O)c1cnc(SCC(=O)Nc2sc(C)c(C)c2C#N)nc1N | n | n | n | 71
Cc1nn(-c2ccccc2)c(C)c1/C=N/NC(=O)c1cc(-c2ccc(Cl)s2)[nH]n1 | n | n | n | n
O=C(O)c1ccc2nc(-c3ccccc3)sc2c1 | n | n | n | n
Cc1cnc(NC(=O)c2ccc(-c3ccc([N+](=O)[O-])cc3)o2)s1 | n | n | n | x
Cc1sc(NC(=O)CCl)c(C(=O)c2ccccc2)c1C | n | n | n | 107.8
Cc1cccc(C)c1NC(=O)c1sccc1SCc1cccc(C(F)(F)F)c1 | n | n | n | 82
CCOc1cc(-c2nc(-c3ccccc3OC)no2)cc(OCC)c1OCC | n | n | n | 76
CCOC(=O)N1CCN(CC(=O)Nc2sccc2C#N)CC1 | n | n | n | n
COc1cccc(-c2nc3ccccc3s2)c1 | n | n | n | 72.6
COc1ccccc1-c1cc(SC)c(C#N)c(=O)o1 | n | n | n | 94
NC(=O)CC(NC(=O)Cc1cccc2ccccc12)c1ccc(NC2CCN(Cc3ccccc3)CC2)c([N+](=O)[O-])c1 (stereo not given) | n | n | n | x
Cc1cc2ccccn2c1C(=O)c1ccc(N/N=C/c2ccc(C(=O)O)cc2)c([N+](=O)[O-])c1 | n | x | x | 103.0
CCCCSc1nc(C)cc(SCC(=O)N/N=C/c2cccc(OC)c2O)n1 | n | n | n | 75
COCCNC(=O)c1cc2nc(-c3ccccc3)cc(C)n2n1 | 34 | n | n | n

High-throughput results as filed in PubChem BioAssay.
